This is a sample that favours compounds with a hit; in the whole collection about 3.8% have one here.
RGS4 inh – RGS4 inhibitors, primary screen, cell-based, HEK293 M3R inducible RGS4, calcium flux; B-score at 10 µM; 0.45% of 310,000 active; Fluo-4 calcium flux; stronger effect = higher value; triggered by carbachol at its EC20;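 active = B-score, a plate-corrected calcium signal, over three deviations above library mean, with baseline fluorescence within five deviations of library mean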;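 also: RGS4 expression induced by doxycycline in cells with stable M3 receptor; B-score is computed from the integrated fluorescence ratio over baseline after carbachol; higher B-score means a larger calcium signal and so more RGS4 inhibition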
Target sequence (P49798 whole entry, looked up): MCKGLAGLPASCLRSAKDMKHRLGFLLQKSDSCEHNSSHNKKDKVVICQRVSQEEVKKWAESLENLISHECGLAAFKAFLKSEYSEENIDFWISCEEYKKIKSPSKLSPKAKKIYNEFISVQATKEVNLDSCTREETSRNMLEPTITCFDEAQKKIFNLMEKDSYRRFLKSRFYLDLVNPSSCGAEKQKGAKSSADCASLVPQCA
MrgX1 antagonist – antagonists of human MrgX1 receptor, primary screen, HEK293 cells, Fluo-4 calcium flux. Mas-related G-protein coupled receptor member X1 (Homo sapiens), Q96LB2. BAM8-22 antagonism; stronger effect = lower value. B-score at 10 µM. 1.3% of 310,000 active. AID 588676, 2011;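 active = calcium-response B-score plate-corrected more than 3 library SD below zero, starting fluorescence within 5 deviations, no agonist response on first addition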;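 also: peak minus trough fluorescence over baseline after final BAM8-22 challenge near maximal dose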
RGS4 act – RGS4 potentiators or activators, primary screen, cell-based, HEK293 M3R inducible RGS4, calcium flux; carbachol calcium flux Fluo4; stronger effect = lower value; 0.92% of 310,000 active; B-score at 10 µM; AID 463111, 2010;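 active = B-score of the integrated calcium signal more than 4 SD below the library mean, with starting fluorescence not abnormally high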;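 also: negative B-score means reduced calcium response which marks RGS4 activation or potentiation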
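System: HEK293 FlpIn-TREx cells, stable M3R, doxycycline-inducible RGS4. Timing: overnight RGS4 induction, 30 min dye load 37 °C, 20 min compound RT. Also added: carbachol, ECmax concentration. Measured by: Fluo4 fluorescence kinetic imaging of calcium. Evaluation: integrated calcium ratio converted to B score.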
Lipid droplet – inhibitors of hepatocyte lipid droplet formation, primary screen, imaging, high-throughput imaging, BODIPY stain | AML12 mouse hepatocytes, oleate lipid droplets | inhibition, % at 6.5 µM | 0.4% of 240,000 active;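 active = lipid droplet intensity inhibited by at least 50%, with more than 500 cells counted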
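Assay system: AML12 hepatocytes (mouse) / Also added: 100 µM oleic acid challenge / Times: overnight treatment with compound plus oleate / Detection: high-content imaging of BODIPY-stained droplets and DAPI nuclei / Evaluation: % inhibition of lipid droplet signal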
MrgX1 PAM – positive allosteric modulators of MrgX1, primary screen, HEK293 cells, Fluo-4 calcium flux | Mas-related G-protein coupled receptor member X1 (Homo sapiens), Q96LB2 | FDSS; stronger effect = higher value | B-score at 10 µM | 0.63% of 310,000 active;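 active = plate-corrected calcium response at least 3 library SD above typical, normal starting fluorescence, not activating the receptor alone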;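 also: compound read alongside a low EC10 to EC30 dose of BAM8-22 agonist; peak minus trough fluorescence over baseline measured at the second addition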
MrgX1 ag – agonists of human MrgX1 receptor, primary screen, HEK293 cells, Fluo-4 calcium flux. Fluo-4 calcium fluorescence, agonist mode; stronger effect = higher value. B-score at 10 µM. 0.44% of 310,000 active. AID 588627, 2011;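 active = calcium response B-score plate-corrected fluorescence ratio at least 3 library SD, with starting fluorescence B-score inside 5 SD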
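System: HEK293 cells stably expressing human MrgX1 receptor; Dosing: test compound in the initial addition of three; Schedule: overnight plating, then 30 min 37 °C plus 30 min room-temperature dye loading; Detection: kinetic calcium dye fluorescence, Fluo-4 NW; Controls: per-plate positive and negative controls for Z′ factor.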
RGS4 inh valid – enhanced carbachol calcium response, M3R/RGS4 cells, RGS4 inhibitor project, cell-based, validation screen, HEK293 M3R/RGS4, calcium flux; 65% of 1,700 active; calcium response, % at 10 µM; carbachol calcium Fluo-4 fluorescence; carbachol added at its EC20; 0 = buffer wells, 100 = carbachol control; AID 492999, 2010; shares compounds with RGS4 inh;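 active = duplicate-averaged calcium response above the buffer-only control mean plus 5 SD of those controls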;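 also: integrated fluorescence ratio F max minus min over baseline F0; higher response in RGS4-induced cells means RGS4 inhibition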
RGS4 uninduced – carbachol calcium response in non-induced M3R cells, confirmation, counter-screen for RGS4 inhibitor project, cell-based, HEK293 M3R; carbachol calcium Fluo-4; submaximal (EC20) carbachol stimulus; buffer wells 0%, carbachol control wells 100%; activity (percent), % at 10 µM; 20% of 1,900 active; shares compounds with RGS4 inh; call rule not given here;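 also: RGS4 induction absent so cells express M3R without RGS4; higher means more calcium signal and flags a non-specific hit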
M3R basal Ca ctr – second RGS4 inhibitor counter-screen in uninduced cells lacking carbachol. shares compounds with RGS4 inh. HEK293 M3R/RGS4 non-induced, Fluo-4 calcium, no carbachol; normalised: buffer wells 0%, carbachol wells 100%. calcium response (agonist-mode artifact), % at 10 µM. 22% of 1,900 active;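 active = duplicate-averaged calcium rise in uninduced cells above buffer wells' mean plus 5 SD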
* hit, by the source's call; i = inactive; / = no result given.

SMILES	RGS4 inh	MrgX1 antagonist	RGS4 act	Lipid droplet	MrgX1 PAM	MrgX1 ag	RGS4 inh valid	RGS4 uninduced	M3R basal Ca ctr
CC(C)(C)C1=CC(O)(c2ccccc2)C=C(C(C)(C)C)C1=O	i	i	i	2	i	i	/	/	/
COc1cc2c(cc1OC)C(C)N(C(=O)c1cc3c(C)cc(C)cc3[nH]1)CC2 (stereo not drawn)	i	i	i	37	i	i	/	/	/
COc1cccc(C(=O)NCC(=O)N/N=C/c2ccc3c(c2)OCO3)c1	i	i	i	-8	i	i	/	/	/
CCOC(=O)N1CCN(C(=O)CSCC(=O)Nc2nc(-c3ccc(Cl)s3)cs2)CC1	i	i	i	-1	i	i	i	i	i
CN1C(=O)C(c2nnc(Nc3cccc4ccccc34)s2)C2CC1(C)Oc1ccccc12 (stereo not drawn)	/	i	/	0	i	i	/	/	/
O=C(Nc1ccccc1)c1ccc[nH]1	i	i	i	20	i	i	/	/	/
O=c1[nH]c(NCCO)nc2c1C1(CCCC1)Cc1ccccc1-2	8.4*	i	i	/	i	i	43%*	70%*	22%*
Cc1ccc(NCC(=O)N/N=C/c2ccc(-c3cccc(C(F)(F)F)c3)o2)cc1	28*	i	i	4	i	i	62%*	37%*	i
Cc1ccc(-n2ncc3c(=O)[nH]c(SCC(=O)N4CCCc5ccccc54)nc32)cc1	i	i	i	-12	i	i	/	i	i
Cc1cc(C)c(-c2csc(NC(=O)C3=COCCO3)n2)cc1C	i	i	i	/	i	i	/	i	i
O=C(c1ccc2c(=O)n(-c3ccccc3)c(=O)[nH]c2c1)N1CCCCC1	i	i	i	1	i	i	/	/	/
COc1ccc(C2C(C#N)=C(N)Oc3c2c(-c2ccccc2)nn3-c2ccccc2)c(OC)c1OC (stereo not drawn)	i	i	i	-12	i	i	/	i	i
COc1ccccc1CN(Cc1cc2cc3c(cc2[nH]c1=O)OCCO3)Cc1nnnn1Cc1ccco1	19*	i	i	/	i	i	7.5%*	i	12%*
CC(C)(C)N1CC(C(=O)Nc2ccc(S(=O)(=O)N3CCCCC3)cc2)CC1=O (stereo not drawn)	i	i	i	/	i	i	/	/	/
CCOC(=O)C1CCN(CC(=O)c2c(C)n(C)c3ccc(OC)cc23)CC1	4.9*	i	i	-47	i	i	13%*	i	i
S=c1[nH]nc(-c2ccncc2)n1/N=C/c1cn(-c2ccccc2)nc1-c1ccc(Cl)cc1	i	i	i	-28	i	i	i	i	i
Nc1nn2cc(-c3ccc(Br)cc3)nc2c2ccccc12	7*	i	i	6	i	i	10%*	i	i
